Data taken from ChEMBL document CHEMBL1124629, “Syntheses and biological activities of 13-substituted avermectin aglycons” (J Med Chem, 1989).

Experiments:
[1] = Binding radioligand; design: species or system Caenorhabditis elegans
Outline: (§1)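 Competitive binding with [22,23-3H2]ivermectin as radioligand, displaced from an avermectin receptor preparation derived from the free-living nematode Caenorhabditis elegans.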

Tetranychus urticae [2] = assay: Antiparasitic activity against two-spotted spider mite Tetranychus urticae on bean plants; assay type: functional
Outline: (§2)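 Two-spotted spider mite (Tetranychus urticae) infesting bean plants treated with test compound.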

Spodoptera eridania [3] = assay: Antiparasitic activity against southern army worm Spodoptera eridania; assay type: functional
Outline: (§3)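 Neonate southern armyworm (Spodoptera eridania) larvae placed on bean leaves treated with test compound.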

[4] = system: Trichostrongylus colubriformis; assay: Antiparasitic activity against sheep parasite Trichostrongylus colubriformis; assay type: functional
Outline: (§4)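 Sheep nematode Trichostrongylus colubriformis tested in vivo in a gerbil infection model.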

[5] = system: Trichostrongylus colubriformis; assay: Antiparasitic activity against sheep parasite Trichostrongylus colubriformis; conditions: in gerbil
[6] = Displacement of ivermectin from avermectin receptor of Caenorhabditis elegans; outline: as §1
Tetranychus urticae [7] = assay: Antiparasitic activity against Tetranychus urticae; assay type: functional; outline: as §2
Spodoptera eridania [8] = assay: Antiparasitic activity against Southern army worm; assay type: functional; outline: as §3
[9] = system: Trichostrongylus colubriformis; assay: Antiparasitic activity against Trichostrongylus colubriformis; assay type: functional; outline: as §4

| Compound | Ki [1] | Ki [6] | ED90 (Tetranychus urticae [2]) | ED90 (Spodoptera eridania [3]) | ED90 [4] | ED90 [5] | ED90 (Tetranychus urticae [7]) | ED90 (Spodoptera eridania [8]) | ED90 [9] |
| --- | --- | --- | --- | --- | --- | --- | --- | --- | --- |
| IVERMECTIN [listing 1 of 2 here] | 0.3 nM |  |  |  |  |  |  |  |  |
| IVERMECTIN [listing 2 of 2 here] |  |  | 0.05 p.p.m. | 8 p.p.m. | 0.05 mg/kg |  |  |  |  |
| CC[C@H](C)[C@H]1O[C@]2(CC[C@@H]1C)C[C@@H]1C[C@@H](C/C=C(C)/C=C(C)\C=C\C=C3/CO[C@@H]4[C@H](O)C(C)=C[C@@H](C(=O)O1)[C@]34O)O2 |  | 0.8 nM | >6.25 p.p.m. | >1 p.p.m. |  | > 2.5 mg/kg |  |  |  |
| CC[C@H](C)[C@H]1O[C@]2(CC[C@@H]1C)C[C@@H]1C[C@@H](C/C=C(\C)[C@@H](Cl)[C@@H](C)/C=C/C=C3\CO[C@@H]4[C@H](O)C(C)=C[C@@H](C(=O)O1)[C@]34O)O2 |  |  |  |  |  |  | >0.1 p.p.m. | <1 p.p.m. | < 0.1 mg/kg |
| CC[C@H](C)[C@H]1O[C@]2(CC[C@@H]1C)C[C@@H]1C[C@@H](C/C=C(\C)C(=O)[C@@H](C)/C=C/C=C3\CO[C@@H]4[C@H](O)C(C)=C[C@@H](C(=O)O1)[C@]34O)O2 |  | 0.6 nM |  |  |  |  | 6.25 p.p.m. | >0.5 p.p.m. | 0.5 mg/kg |
| CC[C@H](C)[C@H]1O[C@]2(CC[C@@H]1C)C[C@@H]1C[C@@H](C/C=C(\C)[C@H](F)[C@@H](C)/C=C/C=C3\CO[C@@H]4[C@H](O)C(C)=C[C@@H](C(=O)O1)[C@]34O)O2 |  | 0.3 nM | 0.01 p.p.m. | 0.5 p.p.m. |  | < 0.1 mg/kg |  |  |  |
| CC[C@H](C)[C@H]1O[C@]2(CC[C@@H]1C)C[C@@H]1C[C@@H](C/C=C(C)/C(=N\OC)[C@@H](C)/C=C/C=C3\CO[C@@H]4[C@H](O)C(C)=C[C@@H](C(=O)O1)[C@]34O)O2 | 0.3 nM |  | 0.05 p.p.m. | 0.5 p.p.m. |  | < 0.1 mg/kg |  |  |  |
| CC[C@H](C)[C@H]1O[C@]2(CC[C@@H]1C)C[C@@H]1C[C@@H](C/C=C(\C)[C@H](O)[C@@H](C)/C=C/C=C3\CO[C@@H]4[C@H](O)C(C)=C[C@@H](C(=O)O1)[C@]34O)O2 |  | 2 nM | 0.05 p.p.m. | >8 p.p.m. |  | < 0.5 mg/kg |  |  |  |
| CC[C@H](C)[C@H]1O[C@]2(CC[C@@H]1C)C[C@@H]1C[C@@H](C/C=C(\C)[C@@H](N)[C@@H](C)/C=C/C=C3\CO[C@@H]4[C@H](O)C(C)=C[C@@H](C(=O)O1)[C@]34O)O2 |  | > 100 nM | >0.1 p.p.m. | >1 p.p.m. |  | 0.5 mg/kg |  |  |  |
| CC[C@H](C)[C@H]1O[C@]2(C=C[C@@H]1C)C[C@@H]1C[C@@H](C/C=C(\C)[C@@H](O[C@H]3C[C@H](OC)[C@@H](O[C@H]4C[C@H](OC)[C@@H](O)[C@H](C)O4)[C@H](C)O3)[C@@H](C)/C=C/C=C3\CO[C@@H]4[C@H](O)C(C)=C[C@@H](C(=O)O1)[C@]34O)O2 [ABAMECTIN COMPONENT B1A] | 0.1 nM |  | 0.05 p.p.m. | 8 p.p.m. |  | 0.03 mg/kg |  |  |  |

Further lines, with some results ahead:

| Ki [1] | Ki [6] | Compound | ED90 (Tetranychus urticae [2]) | ED90 (Spodoptera eridania [3]) | ED90 [4] | ED90 [5] | ED90 (Tetranychus urticae [7]) | ED90 (Spodoptera eridania [8]) | ED90 [9] |
| --- | --- | --- | --- | --- | --- | --- | --- | --- | --- |
|  | 1 nM | CC[C@H](C)[C@H]1O[C@]2(CC[C@@H]1C)C[C@@H]1C[C@@H](C/C=C(\C)[C@H](Cl)[C@@H](C)/C=C/C=C3\CO[C@@H]4[C@H](O)C(C)=C[C@@H](C(=O)O1)[C@]34O)O2 |  |  |  |  | 0.25 p.p.m. | 0.5 p.p.m. | 0.1 mg/kg |
|  | 0.9 nM | CC[C@H](C)[C@H]1O[C@]2(CC[C@@H]1C)C[C@@H]1C[C@@H](C/C=C(\C)C[C@@H](C)/C=C/C=C3\CO[C@@H]4[C@H](O)C(C)=C[C@@H](C(=O)O1)[C@]34O)O2 | 0.05 p.p.m. | 0.5 p.p.m. |  | 0.06 mg/kg |  |  |  |
| > 100 nM |  | CC[C@H](C)[C@H]1O[C@]2(CC[C@@H]1C)C[C@@H]1C[C@@H](CC(N(C)C(C)=O)/C(C)=C\[C@@H](C)/C=C/C=C3\CO[C@@H]4[C@H](O)C(C)=C[C@@H](C(=O)O1)[C@]34O)O2 (some centres not stated) | >6.25 p.p.m. |  |  | > 2.5 mg/kg |  |  |  |
|  | 2.9 nM | CC[C@H](C)[C@H]1O[C@]2(CC[C@@H]1C)C[C@@H]1C[C@@H](C/C=C(\C)[C@H](OCOCCOC)[C@@H](C)/C=C/C=C3\CO[C@@H]4[C@H](O)C(C)=C[C@@H](C(=O)O1)[C@]34O)O2 |  |  |  |  | 0.01 p.p.m. | >0.25 p.p.m. | < 0.1 mg/kg |
|  | 2.7 nM | CC[C@H](C)[C@H]1O[C@]2(CC[C@@H]1C)C[C@@H]1C[C@@H](C/C=C(\C)[C@@H](OCOCCOC)[C@@H](C)/C=C/C=C3\CO[C@@H]4[C@H](O)C(C)=C[C@@H](C(=O)O1)[C@]34O)O2 |  |  |  |  | 0.05 p.p.m. | <1 p.p.m. | > 0.1 mg/kg |
| > 100 nM |  | CC[C@H](C)[C@H]1O[C@]2(CC[C@@H]1C)C[C@@H]1C[C@@H](CC(O)/C(C)=C\[C@@H](C)/C=C/C=C3\CO[C@@H]4[C@H](O)C(C)=C[C@@H](C(=O)O1)[C@]34O)O2 (some centres not stated) | >6.25 p.p.m. |  |  |  |  |  |  |
|  | 2.4 nM | CC[C@H](C)[C@H]1O[C@]2(CC[C@@H]1C)C[C@@H]1C[C@@H](C/C=C(\C)[C@H](I)[C@@H](C)/C=C/C=C3\CO[C@@H]4[C@H](O)C(C)=C[C@@H](C(=O)O1)[C@]34O)O2 |  |  |  |  | 1.25 p.p.m. |  | 0.5 mg/kg |
|  | 6.4 nM | CC[C@H](C)[C@H]1O[C@]2(CC[C@@H]1C)C[C@@H]1C[C@@H](C/C=C(\C)[C@@H](O)[C@@H](C)/C=C/C=C3\CO[C@@H]4[C@H](O)C(C)=C[C@@H](C(=O)O1)[C@]34O)O2 [IVM AGLYCONE] | 0.5 p.p.m. | >6.25 p.p.m. |  |  |  |  |  |
|  | > 100 nM | CC[C@H](C)[C@H]1O[C@]2(CC[C@@H]1C)C[C@@H]1C[C@@H](CC(N3CCOCC3)/C(C)=C\[C@@H](C)/C=C/C=C3\CO[C@@H]4[C@H](O)C(C)=C[C@@H](C(=O)O1)[C@]34O)O2 (some centres not stated) | 6.25 p.p.m. |  |  | > 2.5 mg/kg |  |  |  |
|  | 0.6 nM | CC[C@H](C)[C@H]1O[C@]2(CC[C@@H]1C)C[C@@H]1C[C@@H](C/C=C(\C)[C@@H](OC)[C@@H](C)/C=C/C=C3\CO[C@@H]4[C@H](O)C(C)=C[C@@H](C(=O)O1)[C@]34O)O2 | 1 p.p.m. |  |  | 0.5 mg/kg |  |  |  |
|  | 0.2 nM | CC[C@H](C)[C@H]1O[C@]2(CC[C@@H]1C)C[C@@H]1C[C@@H](C/C=C(\C)[C@@H](F)[C@@H](C)/C=C/C=C3\CO[C@@H]4[C@H](O)C(C)=C[C@@H](C(=O)O1)[C@]34O)O2 | 0.05 p.p.m. | >0.5 p.p.m. |  | < 0.1 mg/kg |  |  |  |
